Assay results as given in ChEMBL document CHEMBL5357082, “Identification and Optimization of Small Molecule Pyrazolopyrimidine TLR7 Agonists for Applications in Immuno-oncology” (ACS Med Chem Lett, 2024).
Active and inactive are the calls of the source. The calls are words filed in the database; no cut-off is given here.

What was measured:
[1] = Clearance in nontumor bearing Balb/C mouse at 0.5 mg/kg; format: ADME, organism-based; settings: in vivo
Cytochrome P450 1A2 = biological target: T1, Cytochrome P450 1A2 (Homo sapiens, UniProt P05177); experiment: Inhibition of CYP1A2 (unknown origin); format: ADME
T1 sequence (P05177 whole entry): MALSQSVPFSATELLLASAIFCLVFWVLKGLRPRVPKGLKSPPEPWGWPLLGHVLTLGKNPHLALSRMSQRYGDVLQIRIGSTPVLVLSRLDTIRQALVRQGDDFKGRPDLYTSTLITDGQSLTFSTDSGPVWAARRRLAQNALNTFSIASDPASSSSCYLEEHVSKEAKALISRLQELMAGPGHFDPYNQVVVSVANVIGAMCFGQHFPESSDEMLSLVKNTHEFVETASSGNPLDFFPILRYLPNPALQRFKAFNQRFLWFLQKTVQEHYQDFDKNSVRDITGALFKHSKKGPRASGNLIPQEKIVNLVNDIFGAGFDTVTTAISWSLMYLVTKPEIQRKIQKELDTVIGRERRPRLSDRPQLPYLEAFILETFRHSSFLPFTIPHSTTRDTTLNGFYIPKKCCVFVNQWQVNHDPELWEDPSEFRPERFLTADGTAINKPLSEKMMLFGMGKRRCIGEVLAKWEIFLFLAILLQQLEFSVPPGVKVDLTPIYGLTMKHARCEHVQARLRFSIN

[2] = Metabolic stability in mouse liver microsomes assessed as compound remaining at 0.5 uM incubated for 10 mins in presence of NADPH by UV absorbance based assay; format: ADME, Microsome; settings: read-out: Stability
CT26 [3] = experiment: Antitumor activity against syngeneic mouse CT26 cells implanted in Balb/cAnNHsd mouse assessed as complete tumor regression with no relapse at 2.5 mg/kg, ip administered once a week for 4 weeks in presence of aPD1 antibody and measured twice weekly by digital caliper analysis; format: functional, organism-based
In short: (§1)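 Syngeneic CT-26 tumors in mice. The TLR7 agonist was given at 0.5 or 2.5 mg/kg weekly for 4 doses (QWx4). It was combined with anti-PD1 antibody at 10 mg/kg IP, every 4 days for 7 doses (Q4Dx7). Tumor growth was followed, including 27 days after compound dosing stopped.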

[4] = biological target: Voltage-gated inwardly rectifying potassium channel KCNH2 (Homo sapiens, UniProt Q12809); experiment: Inhibition of hERG; format: toxicity
Chain of Voltage-gated inwardly rectifying potassium channel KCNH2 (Q12809 whole entry): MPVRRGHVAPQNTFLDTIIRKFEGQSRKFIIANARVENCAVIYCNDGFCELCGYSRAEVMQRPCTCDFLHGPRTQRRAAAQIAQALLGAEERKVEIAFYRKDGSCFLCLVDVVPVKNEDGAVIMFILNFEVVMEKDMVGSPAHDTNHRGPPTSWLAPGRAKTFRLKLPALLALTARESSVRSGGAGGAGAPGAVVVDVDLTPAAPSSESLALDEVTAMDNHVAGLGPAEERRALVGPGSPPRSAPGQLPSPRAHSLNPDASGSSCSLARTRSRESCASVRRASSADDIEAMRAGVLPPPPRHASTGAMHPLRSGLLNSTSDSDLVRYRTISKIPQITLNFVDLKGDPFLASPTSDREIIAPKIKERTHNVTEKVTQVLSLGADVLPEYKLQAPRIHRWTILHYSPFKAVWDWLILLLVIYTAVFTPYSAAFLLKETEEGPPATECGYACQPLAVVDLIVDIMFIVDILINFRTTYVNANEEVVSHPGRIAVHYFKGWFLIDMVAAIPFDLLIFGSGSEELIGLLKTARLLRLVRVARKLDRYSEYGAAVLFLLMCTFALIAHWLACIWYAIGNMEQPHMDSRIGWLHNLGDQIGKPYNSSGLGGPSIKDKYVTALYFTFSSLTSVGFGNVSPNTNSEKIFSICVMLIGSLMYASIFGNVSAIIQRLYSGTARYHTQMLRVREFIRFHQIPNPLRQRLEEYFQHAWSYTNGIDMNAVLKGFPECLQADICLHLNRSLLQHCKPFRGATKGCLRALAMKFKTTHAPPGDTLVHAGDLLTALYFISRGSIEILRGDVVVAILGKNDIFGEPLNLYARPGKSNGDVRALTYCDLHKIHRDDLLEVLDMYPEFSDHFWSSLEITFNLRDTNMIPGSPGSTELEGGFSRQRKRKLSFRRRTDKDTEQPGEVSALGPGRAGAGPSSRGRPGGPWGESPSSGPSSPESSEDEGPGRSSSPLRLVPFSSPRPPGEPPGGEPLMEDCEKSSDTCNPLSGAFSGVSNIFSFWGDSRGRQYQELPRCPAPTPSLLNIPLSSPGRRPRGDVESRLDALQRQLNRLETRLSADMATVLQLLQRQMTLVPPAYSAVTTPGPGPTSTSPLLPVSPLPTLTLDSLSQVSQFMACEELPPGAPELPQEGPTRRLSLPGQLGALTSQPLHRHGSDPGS

[5] = Metabolic stability in human liver microsomes assessed as compound remaining at 0.5 uM incubated for 10 mins in presence of NADPH by UV absorbance based assay; format: ADME, Microsome; settings: read-out: Stability
Cytochrome P450 2D6 = Cytochrome P450 2D6 (Homo sapiens, UniProt P10635); experiment: Inhibition of CYP2D6 (unknown origin); format: ADME
Chain of Cytochrome P450 2D6 (P10635 whole entry): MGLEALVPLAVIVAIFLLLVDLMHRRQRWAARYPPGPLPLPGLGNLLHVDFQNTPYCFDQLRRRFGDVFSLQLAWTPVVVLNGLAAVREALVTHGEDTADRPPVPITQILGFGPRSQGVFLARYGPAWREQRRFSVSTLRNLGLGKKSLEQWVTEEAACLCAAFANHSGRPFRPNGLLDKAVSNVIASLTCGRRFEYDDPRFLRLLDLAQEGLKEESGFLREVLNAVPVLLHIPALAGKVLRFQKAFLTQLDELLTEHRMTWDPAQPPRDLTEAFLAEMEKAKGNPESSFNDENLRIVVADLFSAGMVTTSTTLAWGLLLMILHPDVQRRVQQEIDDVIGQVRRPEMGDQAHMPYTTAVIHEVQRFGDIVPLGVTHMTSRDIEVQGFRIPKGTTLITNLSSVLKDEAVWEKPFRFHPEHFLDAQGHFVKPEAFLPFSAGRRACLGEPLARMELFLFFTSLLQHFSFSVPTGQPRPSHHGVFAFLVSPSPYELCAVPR

[6] = AUClast in nontumor bearing Balb/C mouse at 0.5 mg/kg; format: ADME, organism-based; parameters: dose 0.5 mg/kg; settings: in vivo
Cytochrome P450 3A4 [7] = biological target: T2, Cytochrome P450 3A4 (Homo sapiens, UniProt P08684); experiment: Inhibition of CYP3A4 (unknown origin) using BFC as substrate preincubated with compound followed by substrate addition at 5 mins; format: ADME
T2 sequence (P08684 whole entry): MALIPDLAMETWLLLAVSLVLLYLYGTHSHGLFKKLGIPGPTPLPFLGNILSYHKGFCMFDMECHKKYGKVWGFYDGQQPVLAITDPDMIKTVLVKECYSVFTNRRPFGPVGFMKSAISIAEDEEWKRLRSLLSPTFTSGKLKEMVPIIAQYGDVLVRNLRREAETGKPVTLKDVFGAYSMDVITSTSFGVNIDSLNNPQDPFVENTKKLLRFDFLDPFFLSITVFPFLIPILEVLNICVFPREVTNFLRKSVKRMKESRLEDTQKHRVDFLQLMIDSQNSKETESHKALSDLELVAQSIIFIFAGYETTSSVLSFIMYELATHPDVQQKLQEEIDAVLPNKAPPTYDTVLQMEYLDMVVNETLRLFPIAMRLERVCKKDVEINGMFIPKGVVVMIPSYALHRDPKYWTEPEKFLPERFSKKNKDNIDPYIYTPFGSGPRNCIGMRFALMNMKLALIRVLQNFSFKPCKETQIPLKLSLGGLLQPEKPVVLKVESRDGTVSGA

Mus musculus = experiment: Immunostimulatory activity in nontumor bearing Balb/C mouse assessed as increase in IFNalpha production in serum at 0.5 to 1 mg/kg, iv measured after 2 hrs by ELISA; format: functional, organism-based; settings: dose 0.5-1 mg/kg
In short: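 Nontumor-bearing female Balb/C mice received a single 1 mg/kg dose. Serum IFNα was measured 2 h after administration, with N = 9 mice per group.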

Cytochrome P450 3A4 [8] = biological target: T2, Cytochrome P450 3A4; experiment: Inhibition of CYP3A4 (unknown origin) using BFC as substrate preincubated with compound followed by substrate addition at 30 mins; format: ADME
CT26 [9] = experiment: Antitumor activity against syngeneic mouse CT26 cells implanted in ip dosed Balb/cAnNHsd mouse assessed as tumor growth delay administered once a week for 4 weeks in presence of aPD1 antibody and measured twice weekly by digital caliper analysis; format: functional, organism-based; settings: dose 0.5-2.5 mg/kg; in short: as §1
[10] = Cytotoxicity against PHA-activated T-cells (unknown origin) assessed as inhibition of IL-2 induced cell proliferation measured after 72 hrs by MTS assay; format: toxicity, cell-based
Toll-like receptor 7 = biological target: T3, Toll-like receptor 7 (Homo sapiens, UniProt Q9NYK1); experiment: Agonist activity at human TLR7 in HEK-Blue hTLR7 cells harboring SEAP reporter transgene incubated for 18 hrs by quanti-blue reagent based assay; format: cell-based
T3 sequence (Q9NYK1 whole entry): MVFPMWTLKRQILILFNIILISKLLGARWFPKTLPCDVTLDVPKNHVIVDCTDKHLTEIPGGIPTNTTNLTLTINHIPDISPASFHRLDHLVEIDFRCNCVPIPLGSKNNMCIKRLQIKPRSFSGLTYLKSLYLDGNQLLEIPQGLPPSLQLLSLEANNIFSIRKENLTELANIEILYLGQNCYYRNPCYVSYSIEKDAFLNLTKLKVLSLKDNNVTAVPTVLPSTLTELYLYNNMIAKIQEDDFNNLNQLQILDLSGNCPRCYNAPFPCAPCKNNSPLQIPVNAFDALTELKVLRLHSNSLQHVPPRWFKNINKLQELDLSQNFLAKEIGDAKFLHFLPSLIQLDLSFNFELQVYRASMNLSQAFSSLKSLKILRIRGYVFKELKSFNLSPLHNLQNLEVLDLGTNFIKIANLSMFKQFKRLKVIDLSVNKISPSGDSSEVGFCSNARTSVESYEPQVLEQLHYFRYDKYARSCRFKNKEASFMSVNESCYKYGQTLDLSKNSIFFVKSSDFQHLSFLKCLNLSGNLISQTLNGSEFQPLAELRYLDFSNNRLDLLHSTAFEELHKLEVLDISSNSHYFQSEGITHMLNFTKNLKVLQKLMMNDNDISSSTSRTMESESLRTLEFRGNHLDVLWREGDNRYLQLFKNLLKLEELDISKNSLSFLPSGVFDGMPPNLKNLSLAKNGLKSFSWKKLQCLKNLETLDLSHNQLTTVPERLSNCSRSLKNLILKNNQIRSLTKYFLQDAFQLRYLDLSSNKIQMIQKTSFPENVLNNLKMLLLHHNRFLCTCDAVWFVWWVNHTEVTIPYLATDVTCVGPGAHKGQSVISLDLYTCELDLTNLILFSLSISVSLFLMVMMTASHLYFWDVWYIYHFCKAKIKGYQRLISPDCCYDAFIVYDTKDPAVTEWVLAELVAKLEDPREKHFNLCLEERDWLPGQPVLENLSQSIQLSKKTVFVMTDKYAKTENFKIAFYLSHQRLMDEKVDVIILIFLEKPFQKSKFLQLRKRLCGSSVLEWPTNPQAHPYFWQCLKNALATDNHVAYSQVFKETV

Cytochrome P450 2C19 = Cytochrome P450 2C19 (Homo sapiens, UniProt P33261); experiment: Inhibition of CYP2C19 (unknown origin); format: ADME
Chain of Cytochrome P450 2C19 (P33261 whole entry): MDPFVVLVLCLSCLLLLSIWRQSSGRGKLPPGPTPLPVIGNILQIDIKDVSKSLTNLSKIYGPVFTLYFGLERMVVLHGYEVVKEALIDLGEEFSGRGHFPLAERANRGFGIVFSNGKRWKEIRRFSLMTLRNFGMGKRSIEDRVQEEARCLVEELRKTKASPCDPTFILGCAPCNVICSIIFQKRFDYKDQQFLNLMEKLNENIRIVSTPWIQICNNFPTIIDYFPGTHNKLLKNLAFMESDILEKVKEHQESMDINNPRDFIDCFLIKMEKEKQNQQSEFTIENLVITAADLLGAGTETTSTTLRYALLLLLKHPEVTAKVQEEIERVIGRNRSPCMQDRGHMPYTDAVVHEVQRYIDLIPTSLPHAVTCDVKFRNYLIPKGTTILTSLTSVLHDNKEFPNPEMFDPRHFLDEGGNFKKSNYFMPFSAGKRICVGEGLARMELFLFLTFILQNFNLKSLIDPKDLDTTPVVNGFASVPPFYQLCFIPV

Cytochrome P450 2C9 = Cytochrome P450 2C9 (Homo sapiens, UniProt P11712); experiment: Inhibition of CYP2C9 (unknown origin); format: ADME
Chain of Cytochrome P450 2C9 (P11712 whole entry): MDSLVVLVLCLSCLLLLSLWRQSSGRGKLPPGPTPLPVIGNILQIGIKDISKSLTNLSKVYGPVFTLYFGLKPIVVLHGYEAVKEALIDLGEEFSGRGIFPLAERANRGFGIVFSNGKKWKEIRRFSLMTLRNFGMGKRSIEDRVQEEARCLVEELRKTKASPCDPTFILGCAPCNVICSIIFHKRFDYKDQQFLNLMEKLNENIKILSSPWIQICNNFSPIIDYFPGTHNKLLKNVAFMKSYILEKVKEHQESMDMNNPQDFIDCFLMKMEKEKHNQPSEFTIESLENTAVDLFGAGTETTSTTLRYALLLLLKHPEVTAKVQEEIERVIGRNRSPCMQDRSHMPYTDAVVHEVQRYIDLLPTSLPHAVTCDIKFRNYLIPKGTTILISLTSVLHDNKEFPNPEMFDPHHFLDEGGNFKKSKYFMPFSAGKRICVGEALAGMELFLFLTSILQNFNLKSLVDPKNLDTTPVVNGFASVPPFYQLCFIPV

clearance [1]: 22 mL/min/kg | IC50 (Cytochrome P450 1A2): > 20 µM | remaining at 10 min, 0.5 µM [2]: 100% | remaining at 10 min, 0.5 µM [5]: 86% | IC50 (Cytochrome P450 2D6): > 20 µM | AUC(0-t) [6]: 0.655 µM·h | IC50 (Cytochrome P450 3A4 [7]): > 20 µM | IC50 (Cytochrome P450 3A4 [8]): > 20 µM | EC50 (Toll-like receptor 7): 0.013 µM | IC50 (Cytochrome P450 2C19): > 20 µM | IC50 (Cytochrome P450 2C9): > 20 µM
Structure (SMILES): CCC[C@@H](CCO)Nc1nc(N)nc2cnn(Cc3ncc(C4CCN(C5CCOCC5)CC4)cc3OC)c12
Activity (CT26 [3]): Active | IC50 [4]: > 50 µM | Activity (Mus musculus): Active | Activity (CT26 [9]): Active | IC50 at 72 h [10]: > 25 µM
